Experimental data: ChEMBL document CHEMBL4513216, “Probing the Open Global Health Chemical Diversity Library for Multistage-Active Starting Points for Next-Generation Antimalarials” (ACS Infect Dis, 2020)

assay: Toxicity liver stage against HepG2, at 10uM; format: cell-based; design: test concentration 10 uM, cell line HepG2-A16-CD81EGFP; conditions: human, HepG2-A16-CD81EGFP cells; read-out: INHIBITION
Procedure, shortened: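 Uninfected HepG2-A16-CD81EGFP cells, 3 × 10^3 per well, 1536-well, plated on prespotted compound at 10 μM final, parasite-free screening media added to match infected plates; puromycin 10 μM positive, DMSO 0.5% negative; run in parallel with 48 h PbLuc assay at 37 °C, 5% CO2; viability by CellTiter-Glo luminescence, normalized to controls.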

SMILES | cytotoxicity at 10 µM [%]
O=C(Nc1ccccc1C(=O)NCCN1CCOCC1)c1ccco1 | -0.972
CC(C)N1CCOC[C@H]1c1nc(C(C)(C)C)c[nH]1 | -1.99
CC(C)c1nnc(NC(=O)CSCc2cc(=O)n3ccccc3n2)s1 | 2.08
CN1CCN(CCCNC(=O)CCc2nc3cc(Br)cnc3[nH]2)CC1 | -124
O=C(NCCn1cnc(C2CCCC2)cc1=O)c1ccc(=O)[nH]n1 | -0.895
COC(=O)c1sccc1S(=O)(=O)NCCc1ccoc1 | 2.6
O=C(CCn1cc(Cl)cn1)Nc1nncs1 | -9.61
Nc1c(C(=O)C2CCCN(C(=O)C3CC3)C2)cnn1-c1ccc(F)cc1 (stereo unspecified) | 6.12
O=C(N[C@@H]1CC[C@@H](N2CCOCC2)[C@@H]1O)c1cnn2cccnc12 | -27.1
O=C(c1n[nH]cc1Cl)N1CCCC(n2nnc3cc(F)ccc32)C1 (stereo unspecified) | -8.55
Cc1nn(C)cc1CN1CCc2nc(-c3cccnc3)nc(O)c2C1 | 22.5
CC(C)N1CCC(Cc2cncc(-c3ccccc3C(=O)O)n2)CC1 | 0.822
Cc1ccc(S(=O)(=O)N2CCN(CCC(N)=O)CC2)s1 | -9.88
Cc1ccc(F)c2c1CCCN2Cc1cc(=O)n(C)c(=O)n1C | 13.6
O=C(Nc1cccnc1N1CCSCC1)c1ccc2c(c1)CCC2 | -2.03
Cc1cc(-n2c(C)cn(CN(C)C3CCS(=O)(=O)C3)c2=O)no1 (stereo unspecified) | -0.872
CC(C)(C)CNC(=O)c1ccc(C(=O)O)nc1 | 10.4
Cc1ccc(CNC(=O)Nc2nnc(C(C)C)s2)n1C | -10
COc1ccccc1CCNC(=O)N(C)C(C)CS(C)(=O)=O (stereo unspecified) | -48.8
CC(C)N(C(=O)Cn1nc2n(c1=O)CCCCC2)C1CCC1 | -7.62
CN(Cc1ccccc1)c1ccc(C(F)(F)F)cn1 | 10.2

SMILES | cytotoxicity at 10 µM [%]
CCS(=O)(=O)CC(=O)Nc1c(C)cnn1Cc1cc(F)ccc1F | -4.96
CCOCCNC(=O)c1cc(Br)c2c(c1)OCCO2 | 1.41
Cc1nc(CN2CCC(CNC(=O)C3(C#N)CCCC3)CC2)oc1C | 1.29
CCOC(C)c1noc(CN2CCN(Cc3cccc(F)c3)CC2)n1 (stereo unspecified) | 7.66
COc1ccccc1N1CCCC(Nc2ncccn2)C1=O (stereo unspecified) | 4.96
Cc1cc(F)cc(S(=O)(=O)NC(=O)CCc2cncc(F)c2)c1 | 7.78
CN(Cc1cscn1)C1CCN(C(=O)OC(C)(C)C)CC1 | -3.76
CC(C)N1CCC(Nc2ccn(Cc3ccccn3)n2)C1=O (stereo unspecified) | -2.43
Cc1nnc2ccc(C(=O)N3CCSC(C)(C)C3)cn12 | -3.54
CCC(C)NC(=O)c1ccc(NC(=O)CCc2ccncc2)c(C)c1 (stereo unspecified) | 4.31
Cc1cc(C)cc(C(=O)NCCCC2(C3OCCO3)CCOCC2)c1 | 9.4
COC1CCN(C(=O)c2nn(-c3ccc(C(C)C)cc3)cc2O)CC1 | -42.9
Cc1nc(CN2C(=O)CC[C@@H]3[C@H]2CCN3C(=O)NC2CC2)cs1 | 9.37
Cc1nc2cc(C(=O)N3C[C@@H](NS(C)(=O)=O)[C@H](C(C)C)C3)ccc2[nH]1 | -4.47
CC(=O)NC1CCN(c2ncnc3c2c(C)nn3C)C1 (stereo unspecified) | -2.78
CCC(C)N(Cc1ccncc1)Cc1ccccc1Cn1cccn1 (stereo unspecified) | -44.4
Cc1cc(N2CCC(c3ncc[nH]3)CC2)cc(C)n1 | -1.95
CC(=O)NCCc1ncnn1-c1ccc(F)c(Cl)c1 | -15
CCC(c1nc(C(C)C)nn1-c1ccccn1)n1cccn1 (stereo unspecified) | 5.66
CCn1nc(C)cc1C(=O)N1C[C@@H](CN(C)C)[C@@H](CO)C1 | 3.3
C[C@@H]1CN(S(=O)(=O)N2CCOCC2)C[C@@]1(O)C1CC1 | 5.91

SMILES | cytotoxicity at 10 µM [%]
Cc1cc(CN[C@H](C(N)=O)[C@@H](C)O)c(C)s1 | 9.5
COCCCN1C(=O)CC[C@H]2CN(Cc3ncc[nH]3)CC[C@H]21 | -0.462
CCCc1nc(N2CCCN(c3ccncc3)CC2)c2cnn(C)c2n1 | -2.47
Cc1cnn(CC(=O)N2CCC3(CCC(=O)N(C4CCCC4)C3)CC2)c1 | 3.03
Cc1n[nH]c(C)c1CCC(=O)NCC1CCCN(C2CCCC2)C1 (stereo unspecified) | -6.32
CCCN(Cc1ccc(S(=O)(=O)NC)cc1)Cc1ccccc1OC | -0.89
O=C(c1ccc(-c2cccc3c2CCNC3)o1)N1CCOCC1 | 3.34
OC1CCN(c2ccnc(NCCc3ccccc3Cl)n2)CC1 | 16.5
CCNc1ncc(C(=O)NC(CCN(C)C)c2ccccc2)cn1 (stereo unspecified) | 4.8
CC(Cn1cccn1)C(=O)N1CCC(NS(C)(=O)=O)CC1 (stereo unspecified) | -8.34
c1ccc(-c2ncc(CN3CCCCC3CCn3cccn3)cn2)nc1 (stereo unspecified) | -3.34
Cc1cnc(N)nc1NCCSCc1[nH]cnc1C | 4.34
COc1cc(N2CCC(c3nccn3Cc3cccnc3)CC2)ncn1 | -4.4
O=C(NC1CCCCC1)N1C[C@H]2CN(c3cnccn3)C[C@@]2(C(=O)O)C1 | 13.7
CCc1noc(C)c1C(=O)N1CCCCC1Cn1cc(C)cn1 (stereo unspecified) | 10.8
OCCn1nccc1C1CCN(CCOc2ccc(Cl)cc2)CC1 | -4.68
COc1ccc(OCCN(C)Cc2nc3c(cnn3C)c(=O)[nH]2)cc1 | -4.03
COc1cccc(C(=O)NS(=O)(=O)c2cccc(C#N)c2)c1 | -6.12
COc1cccc(CNCc2c(C)nn(C)c2N(C)C)c1 | -2.51
Cc1cc(CN2CCN(C(=O)NC(C)c3cccs3)CC2)on1 (stereo unspecified) | -7.72
Cc1cc(C)n(CC2CCCN2C(=O)c2ccc(N(C)C)nn2)n1 (stereo unspecified) | 1.53

SMILES | cytotoxicity at 10 µM [%]
Cc1nc(C)n(CC2CCCN(CCc3ccccc3)C2)n1 (stereo unspecified) | -3.12
CCOc1cccc2c1OCC(C(=O)NS(=O)(=O)c1ccc(Br)s1)=C2 | -11.6
CCC(NC(=O)c1ccco1)c1ccccc1OCC(=O)N1CCCC1 (stereo unspecified) | 4.9
O=C(O)c1cc(S(=O)(=O)N2CCOc3ccccc32)ccc1F | -2.94
CC(=O)N(Cc1noc(C2CC2)n1)C1CCN(Cc2ccncc2)C1 (stereo unspecified) | -13.8
Cc1nn(C)c(C)c1CC(=O)N1CCC(N(C)c2cccnn2)CC1 | -3.33
Cc1nn(CC(=O)N2CCC(Nc3cccnn3)CC2)c(C)c1Cl | -12
OC(CN1CCCCCCC1)c1ccc(F)cc1 (stereo unspecified) | -10.4
CC(NC(=O)NCCCn1ccnc1)c1ccc2c(c1)CCC(=O)N2 (stereo unspecified) | -4.74
Cn1cc(C2CCCN2C(=O)Cc2n[nH]c3ccccc23)cn1 (stereo unspecified) | 2.56
Cc1cnn(CC2CCCN2Cc2nc3ccccc3n2C)c1 (stereo unspecified) | -14.5
Cc1cc(C)n(CC2CCCCN2C(=O)c2cnn(C)c2)n1 (stereo unspecified) | 6.79
OCC1CCCN1c1cc(NCc2ccc(Cl)s2)ncn1 (stereo unspecified) | -2.96
Cn1cncc1CN1CCC(O)(Cn2nc(-c3cccs3)oc2=O)CC1 | -5.46
Cc1ncsc1C(=O)NCCn1nc(C2CCNC2)c2cccnc21 (stereo unspecified) | -0.98
COCc1ccc(CN2CCC(O)(Cn3ccc4ncccc43)CC2)o1 | 4.45
c1cnc2c(c1)cc([C@@H]1CCCO1)n2CCN1CCCCC1 | -25.9
COc1ccc(/C=C/CN2C[C@@H]3CC[C@H]2CN(S(=O)(=O)N(C)C)C3)cc1 | -2.72
